Calls of active or inactive are those of the source.
What was measured:
P2X purinoceptor 7 [1] = molecular target: T1, P2X purinoceptor 7 (Homo sapiens, UniProt Q99572); assay: Antagonist activity at human P2X7 receptor expressed in human 1321N1 cells assessed as inhibition of calcium flux by FLIPR; type: functional, cell-based
T1 sequence (Q99572 whole entry): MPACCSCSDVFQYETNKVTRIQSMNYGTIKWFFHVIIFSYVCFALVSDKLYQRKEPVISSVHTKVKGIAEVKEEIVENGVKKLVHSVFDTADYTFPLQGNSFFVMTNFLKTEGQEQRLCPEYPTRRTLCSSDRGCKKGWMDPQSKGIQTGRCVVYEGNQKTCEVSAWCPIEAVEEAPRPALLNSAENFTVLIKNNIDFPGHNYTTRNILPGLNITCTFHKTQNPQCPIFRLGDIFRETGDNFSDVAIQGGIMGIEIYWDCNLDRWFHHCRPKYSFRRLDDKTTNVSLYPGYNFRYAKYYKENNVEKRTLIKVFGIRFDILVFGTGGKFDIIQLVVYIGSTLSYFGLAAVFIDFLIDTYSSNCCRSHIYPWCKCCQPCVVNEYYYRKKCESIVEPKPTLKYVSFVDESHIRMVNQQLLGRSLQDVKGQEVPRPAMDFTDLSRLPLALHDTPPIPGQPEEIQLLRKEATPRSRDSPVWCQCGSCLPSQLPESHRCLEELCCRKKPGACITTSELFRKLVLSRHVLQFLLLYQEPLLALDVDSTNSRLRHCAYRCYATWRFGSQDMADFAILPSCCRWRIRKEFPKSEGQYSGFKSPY
Summary of the method: (§1)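 Recombinant P2X7 (human or rat) stably transfected into human 1321N1 astrocytoma cells lacking endogenous P2X receptor function. Fluo-4 calcium dye, FLIPR read-out. 5-min antagonist pretreatment, then BzATP agonist. IC50 determined.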

THP-1 [2] = assay: Ability to block pore formation in human THP1 cells assessed as inhibition of YO-PRO-1 diiodide dye uptake; type: functional, cell-based
Summary of the method: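 Differentiated human THP-1 cells stimulated with agonist BzATP for 1 h in presence of test compound. Pore formation read as inhibition of cellular uptake of the impermeable dye YO-PRO-1 diiodide.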

Rattus norvegicus [3] = assay: Reversal of mechanical allodynia in L5/L6 spinal nerve tight ligation model of neuropathic pain in ip dosed rat; type: functional
Summary of the method: (§2)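 Spinal nerve ligation (L5/L6, Chung) done 7-14 days before testing. Antagonist given ip at 10-300 µmol/kg. Von Frey hair applied 30 min after dosing. Paw withdrawal threshold on injured (left) side compared with contralateral paw. ED50 and maximal response relative to contralateral side derived.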

P2X purinoceptor 7 [4] = molecular target: T2, P2X purinoceptor 7 (Rattus norvegicus, UniProt Q64663); assay: Antagonist activity at rat P2X7 receptor expressed in human 1321N1 cells assessed as inhibition of calcium flux by FLIPR; type: functional, cell-based; summary of the method: as §1
T2 sequence (Q64663 whole entry): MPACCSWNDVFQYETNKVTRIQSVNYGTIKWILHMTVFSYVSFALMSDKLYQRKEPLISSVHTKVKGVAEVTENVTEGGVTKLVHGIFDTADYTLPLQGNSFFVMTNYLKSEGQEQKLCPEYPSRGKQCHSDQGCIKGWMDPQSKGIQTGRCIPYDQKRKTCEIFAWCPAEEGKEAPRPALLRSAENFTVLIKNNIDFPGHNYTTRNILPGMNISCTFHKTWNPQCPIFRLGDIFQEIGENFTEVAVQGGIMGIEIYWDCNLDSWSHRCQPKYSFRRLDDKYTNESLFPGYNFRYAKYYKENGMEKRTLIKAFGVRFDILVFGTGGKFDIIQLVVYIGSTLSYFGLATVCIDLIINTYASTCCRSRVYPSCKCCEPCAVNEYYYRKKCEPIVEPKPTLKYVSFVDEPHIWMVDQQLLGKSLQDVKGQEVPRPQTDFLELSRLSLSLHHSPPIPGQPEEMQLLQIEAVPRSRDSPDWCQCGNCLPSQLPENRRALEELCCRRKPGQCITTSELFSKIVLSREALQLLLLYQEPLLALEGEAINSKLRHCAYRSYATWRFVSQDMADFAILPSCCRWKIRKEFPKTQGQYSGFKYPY

THP-1 [5] = assay: Inhibition of ILbeta production in human THP1 cells; type: functional, cell-based
Summary of the method: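 Human THP-1 cells differentiated with LPS and IFNγ, then stimulated with BzATP for 30 min in presence of test compound. Released IL-1β quantified by EIA.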

Rattus norvegicus [6] = assay: Reversal of mechanical allodynia in L5/L6 spinal nerve tight ligation model of neuropathic pain in ip dosed rat relative to control; type: functional; summary of the method: as §2
[7] = Oral bioavailability in rat at 10 umol/kg, ip; type: ADME, organism-based; details: in vivo, intraperitoneal, read-out: Activity
[8] = Half life in rat at 10 umol/kg; type: ADME, organism-based; details: in vivo
Rattus norvegicus [9] = assay: Impairment of motor function in rat by rotarod assay up to 300 umol/kg, ip; type: functional, organism-based
Summary of the method: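 Accelerating rotarod, ip dosing up to 300 µmol/kg. Time for the animal to fall from the rod recorded.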

`Clc1ccccc1-c1nnnn1Cc1cccnc1` showed an IC50 (P2X purinoceptor 7 [1]) of 15800 nM.

Work on `Fc1ccc(-n2nnnc2Cc2cccnc2)c(Cl)c1C(F)(F)F` yielded an IC50 (THP-1 [2]) of 158 nM and an IC50 (P2X purinoceptor 7 [1]) of 20 nM.

For `Clc1cccc(-c2nnnn2Cc2cccnc2)c1Cl`, the ED50 (Rattus norvegicus [3]) was 76 µmol/kg, the IC50 (THP-1 [2]) was 200 nM and the IC50 (P2X purinoceptor 7 [4]) was 316 nM. It also gave an IC50 (THP-1 [5]) of 398 nM, an Activity (Rattus norvegicus [6]) of 78% and a bioavailability [7] of 19%. For the same compound, the half-life [8] was 1 h and the Activity (Rattus norvegicus [9]) was “inactive”.

`COc1cccc(-c2nnnn2Cc2ccccc2Cl)c1OC` showed an IC50 (THP-1 [2]) greater than 10000 nM and an IC50 (P2X purinoceptor 7 [1]) of 3980 nM.

For `Clc1ccc(-c2nnnn2Cc2cccnc2)c(Cl)c1Cl`, the IC50 (THP-1 [2]) was 1350 nM and the IC50 (P2X purinoceptor 7 [1]) was 200 nM.

Compound `c1ccc(Cn2nnnc2-c2cccc3ncccc23)cc1` has an IC50 (THP-1 [2]) greater than 10000 nM and an IC50 (P2X purinoceptor 7 [1]) of 15800 nM.

With `Cc1ccccc1Cn1nnnc1-c1cccc(Cl)c1Cl` the IC50 (THP-1 [2]) was 126 nM, the IC50 (P2X purinoceptor 7 [4]) was 63.1 nM and the IC50 (THP-1 [5]) was 158 nM. The IC50 (P2X purinoceptor 7 [1]) was 15.8 nM.

Compound `Fc1c(-c2nnnn2Cc2cccnc2)cccc1C(F)(F)F` has an IC50 (THP-1 [2]) of 501 nM, an IC50 (P2X purinoceptor 7 [4]) of 79.4 nM and an IC50 (THP-1 [5]) of 501 nM. For the same compound, the IC50 (P2X purinoceptor 7 [1]) was 63.1 nM.

`Clc1cccc(-c2nnnn2CCc2cccnc2)c1Cl` showed an IC50 (THP-1 [2]) greater than 10000 nM and an IC50 (P2X purinoceptor 7 [1]) of 12600 nM.

`Clc1ccc(Cl)c(-c2nnnn2Cc2cccnc2)c1` gave an IC50 (THP-1 [2]) greater than 10000 nM and an IC50 (P2X purinoceptor 7 [1]) of 15800 nM.

In the case of `Cc1noc(C)c1Cn1nnnc1-c1cccc(Cl)c1Cl`, the IC50 (THP-1 [2]) is reported as 794 nM and the IC50 (P2X purinoceptor 7 [1]) is reported as 158 nM.

Compound `O=C(NCC12CC3CC(CC(C3)C1)C2)c1cccc(Cl)c1Cl` has an IC50 (P2X purinoceptor 7 [1]) of 63.1 nM.

`c1ccc(Cn2nnnc2-c2cccc3cccnc23)cc1` showed an IC50 (P2X purinoceptor 7 [1]) of 25100 nM.

`Cc1ccccc1Cn1nnnc1-c1cccc(C)c1C` gave an IC50 (THP-1 [2]) of 1260 nM and an IC50 (P2X purinoceptor 7 [1]) of 251 nM.

Work on `Clc1cccc(-c2nnnn2Cc2ccncc2)c1Cl` yielded an IC50 (THP-1 [2]) of 2000 nM, an IC50 (P2X purinoceptor 7 [4]) of 3160 nM and an IC50 (THP-1 [5]) of 20000 nM. The IC50 (P2X purinoceptor 7 [1]) was 794 nM.

`Clc1cccc(-n2nnnc2Cc2cccnc2)c1Cl` showed an IC50 (THP-1 [2]) of 398 nM and an IC50 (P2X purinoceptor 7 [1]) of 100 nM.

Work on `FC(F)(F)c1cccc(-n2nnnc2Cc2cccnc2)c1Cl` yielded an IC50 (THP-1 [2]) of 50.1 nM, an IC50 (P2X purinoceptor 7 [4]) of 50.1 nM and an IC50 (THP-1 [5]) of 25.1 nM. It also gave an IC50 (P2X purinoceptor 7 [1]) of 12.6 nM.

`Cc1nc(C)c(Cn2nnnc2-c2cccc(Cl)c2Cl)s1` showed an IC50 (THP-1 [2]) of 251 nM, an IC50 (P2X purinoceptor 7 [4]) of 1260 nM and an IC50 (P2X purinoceptor 7 [1]) of 50.1 nM.

Compound `Clc1cccc(-c2nnnn2Cc2cccnc2)c1` has an IC50 (THP-1 [2]) greater than 10000 nM and an IC50 (P2X purinoceptor 7 [1]) of 7940 nM.

With `c1ccc(Cn2nnnc2-c2ccncc2)cc1` the IC50 (P2X purinoceptor 7 [1]) was 31600 nM.

`Fc1ccc(-c2nnnn2Cc2cccnc2)c(Cl)c1Cl` gave an IC50 (THP-1 [2]) of 398 nM and an IC50 (P2X purinoceptor 7 [1]) of 12.6 nM.

`Clc1cccc(-c2nnnn2Cc2ccccn2)c1Cl` gave an IC50 (THP-1 [2]) of 2000 nM and an IC50 (P2X purinoceptor 7 [1]) of 501 nM.

With `c1ccc(-c2nnnn2Cc2cccnc2)cc1` the IC50 (THP-1 [2]) was greater than 10000 nM and the IC50 (P2X purinoceptor 7 [1]) was 25100 nM.

With `Clc1ccc(-c2nnnn2Cc2cccnc2)cc1Cl` the IC50 (THP-1 [2]) was 7940 nM and the IC50 (P2X purinoceptor 7 [1]) was 3980 nM.

For `Cc1ncccc1Cn1nnnc1-c1cccc(Cl)c1Cl`, the IC50 (THP-1 [2]) was 200 nM, the IC50 (P2X purinoceptor 7 [4]) was 200 nM and the IC50 (THP-1 [5]) was 158 nM. For the same compound, the IC50 (P2X purinoceptor 7 [1]) was 31.6 nM.

In the case of `Clc1c(-c2nnnn2Cc2ccccc2)ccc(N2CCCC2)c1Cl`, the IC50 (P2X purinoceptor 7 [1]) is reported as greater than 10000 nM.

`Fc1ccc(-n2nnnc2Cc2cccnc2)c(Cl)c1Cl` showed an IC50 (P2X purinoceptor 7 [4]) of 100 nM, an IC50 (THP-1 [5]) of 39.8 nM and an IC50 (P2X purinoceptor 7 [1]) of 25.1 nM.

Compound `Fc1cccc(-c2nnnn2Cc2cccnc2)c1C(F)(F)F` has an IC50 (P2X purinoceptor 7 [1]) of 631 nM.

Compound `FC(F)(F)c1cccc(-c2nnnn2Cc2cccnc2)c1Cl` has an IC50 (THP-1 [2]) of 158 nM, an IC50 (P2X purinoceptor 7 [4]) of 63.1 nM and an IC50 (THP-1 [5]) of 79.4 nM. For the same compound, the IC50 (P2X purinoceptor 7 [1]) was 12.6 nM.

Work on `Clc1cccc(-c2nnnn2Cc2ccccc2)c1Cl` yielded an IC50 (THP-1 [2]) of 501 nM, an IC50 (P2X purinoceptor 7 [4]) of 79.4 nM and an IC50 (P2X purinoceptor 7 [1]) of 39.8 nM.

Source: ChEMBL document CHEMBL1148647, “Structure-activity relationship studies on a series of novel, substituted 1-benzyl-5-phenyltetrazole P2X7 antagonists” (J Med Chem, 2006)
